Measurements from ChEMBL document CHEMBL2169854, “New insight into the central benzodiazepine receptor-ligand interactions: design, synthesis, biological evaluation, and molecular modeling of 3-substituted 6-phenyl-4H-imidazo[1,5-a][1,4]benzodiazepines and related compounds” (J Med Chem, 2011).
The source made the active and inactive calls. The rule behind the calls is not given here.

Experiments:
[1] = target: T1, GABA-A receptor; alpha-5/beta-3/gamma-2 (Homo sapiens, UniProt P18507+P28472+P31644); test: Displacement of [3H]flumazenil from human recombinant GABA-A alpha5beta3gamma2L receptor in HEK293 cells; format: cell-based
T1 sequence (P18507 whole entry): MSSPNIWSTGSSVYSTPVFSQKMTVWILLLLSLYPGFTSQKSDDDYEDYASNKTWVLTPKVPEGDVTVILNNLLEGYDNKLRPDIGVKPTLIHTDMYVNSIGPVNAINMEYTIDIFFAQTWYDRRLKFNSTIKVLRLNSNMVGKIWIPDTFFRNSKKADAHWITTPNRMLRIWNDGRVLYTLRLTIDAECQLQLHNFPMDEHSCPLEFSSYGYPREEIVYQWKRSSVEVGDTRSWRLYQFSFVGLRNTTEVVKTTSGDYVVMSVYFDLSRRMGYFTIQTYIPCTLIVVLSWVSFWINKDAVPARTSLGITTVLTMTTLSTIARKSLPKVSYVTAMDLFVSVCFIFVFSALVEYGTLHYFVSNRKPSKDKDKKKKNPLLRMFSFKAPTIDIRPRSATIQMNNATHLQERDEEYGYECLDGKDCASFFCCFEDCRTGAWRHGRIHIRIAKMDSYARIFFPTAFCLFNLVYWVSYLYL
T1 sequence (P28472 whole entry): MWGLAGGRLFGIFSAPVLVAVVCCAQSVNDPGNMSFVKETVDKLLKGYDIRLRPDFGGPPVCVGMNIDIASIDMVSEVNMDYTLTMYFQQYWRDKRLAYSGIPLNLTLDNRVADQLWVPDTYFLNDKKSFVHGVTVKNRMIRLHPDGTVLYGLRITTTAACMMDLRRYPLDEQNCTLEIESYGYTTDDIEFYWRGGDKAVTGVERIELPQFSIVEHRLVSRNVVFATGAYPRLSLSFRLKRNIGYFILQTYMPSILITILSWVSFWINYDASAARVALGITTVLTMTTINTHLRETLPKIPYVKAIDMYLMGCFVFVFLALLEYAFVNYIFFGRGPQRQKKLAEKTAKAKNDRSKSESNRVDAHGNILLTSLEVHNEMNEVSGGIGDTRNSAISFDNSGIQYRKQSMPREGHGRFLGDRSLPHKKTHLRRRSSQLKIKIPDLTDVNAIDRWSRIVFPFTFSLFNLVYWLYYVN
T1 sequence (P31644 whole entry): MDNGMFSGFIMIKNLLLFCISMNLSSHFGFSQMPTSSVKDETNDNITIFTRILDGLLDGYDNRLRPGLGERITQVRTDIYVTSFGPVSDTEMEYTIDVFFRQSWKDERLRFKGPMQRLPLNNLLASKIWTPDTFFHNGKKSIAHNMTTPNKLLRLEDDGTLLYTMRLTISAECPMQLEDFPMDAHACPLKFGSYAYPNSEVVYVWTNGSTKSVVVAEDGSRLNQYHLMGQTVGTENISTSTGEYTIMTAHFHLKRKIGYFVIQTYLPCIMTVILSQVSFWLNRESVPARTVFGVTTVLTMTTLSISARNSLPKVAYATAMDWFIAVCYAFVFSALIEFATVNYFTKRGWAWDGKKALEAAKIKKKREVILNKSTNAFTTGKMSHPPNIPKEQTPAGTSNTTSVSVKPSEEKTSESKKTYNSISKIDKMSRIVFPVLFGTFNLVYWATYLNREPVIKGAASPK
How it was run: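 Membranes came from stably transfected HEK293 lines expressing α2β2γ2 or α5β3γ2, grown in MEM/EBSS with 10% FCS at 37 C, and were resuspended in 10 mM potassium phosphate pH 7.4 with 100 mM KCl. […] At least six concentrations were tested, DMSO ≤1%. Ki was obtained by Cheng–Prusoff from n = 3 experiments run in triplicate.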

[2] = target: T2, GABA-A receptor; alpha-1/beta-2/gamma-2 (Homo sapiens) (UniProt P14867+P47870+P18507); test: (§1) Antagonist at human recombinant GABA-A alpha1beta2gamma2L receptor expressed in Xenopus laevis oocytes assessed as blockade of diazepam-induced potentiation of GABA-induced chloride current at 10 uM incubated 60 seconds before addition of GABA measured after 30 seconds at holding potential -70 mV by two-microelectrode voltage clamp technique; format: functional, cell-based; conditions: Oocyte
How it was run: (§2)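 Oocytes expressing human α1β2γ2L, α2β1γ2L or α5β2γ2L receptors were clamped at −70 mV. Compound at 10 μM was tested against the enhancement of the GABA EC10 response by 1.0 μM diazepam, with 60 s preapplication and 30 s coapplication. The response was expressed as percent potentiation, from 2–3 oocytes.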

[3] = target: T3, GABA A receptor alpha-1/beta-1/gamma-2 (Homo sapiens) (UniProt P14867+P18507+P18505); test: as §1, with “alpha1beta1gamma2L” for “alpha1beta2gamma2L”; format: functional, cell-based; conditions: Oocyte
[4] = species on record: Homo sapiens; test: Ratio of Ki for central benzodiazepine receptor in human cortical membrane to Ki for central benzodiazepine receptor in human cortical membrane in presence of 50 uM GABA; format: cell membranes
[5] = tested on: Oocyte; test: (§3) Modulation of human recombinant GABA-A alpha5beta2gamma2L receptor expressed in Xenopus laevis oocytes assessed as effect on GABA-induced chloride current at 1 uM incubated 60 seconds before addition of GABA measured after 30 seconds at holding potential -70 mV by two-microelectrode voltage clamp technique relative to control; format: cell-based
[6] = target: T2, GABA-A receptor; alpha-1/beta-2/gamma-2 (Homo sapiens); test: as §3, with “alpha1beta2gamma2L” for “alpha5beta2gamma2L”; format: cell-based; conditions: Oocyte
[7] = tested on: Oocyte; test: as §3, with “10” for “1”; format: cell-based
[8] = Displacement of [3H]flumazenil from central benzodiazepine receptor in human cortical membrane after 90 mins by beta liquid scintillation counting; format: cell membranes
[9] = target: T2, GABA-A receptor; alpha-1/beta-2/gamma-2 (Homo sapiens); test: as §3, with “alpha1beta2gamma2L” for “alpha5beta2gamma2L”, “10” for “1”; format: cell-based; conditions: Oocyte
[10] = tested on: Oocyte; test: as §1, with “alpha5beta2gamma2L” for “alpha1beta2gamma2L”; format: functional, cell-based; how it was run: as §2
[11] = target: T3, GABA A receptor alpha-1/beta-1/gamma-2 (Homo sapiens); test: as §3, with “alpha1beta1gamma2L” for “alpha5beta2gamma2L”, “10” for “1”; format: cell-based; conditions: Oocyte

Structure (SMILES) | Ki [1] [µM] | Activity [2] | Activity [3] | Ratio Ki [4] | Activity [5] [%] | Activity [6] [%] | Activity [7] [%] | Ki [8] [µM] | Activity [9] [%] | Activity [10] | Activity [11] [%]
CCOC(=O)c1ncn2c1CN=C(c1ccc(C)cc1)c1ccccc1-2 | 0.908 | Active | Active | 1.1 | -4 | 8 | -22 | 0.0185 | -4 | Active | 8.3
CCOC(=O)c1ncn2c1CN=C(c1ccc(F)cc1)c1cc(F)ccc1-2 | 0.772 | Active | Active | 1.05 | -1 | -13 | -16 | 0.0223 | 12 | Active | 6.5
